In the library only some 1.3% were active in any assay of this set; here they are far more common.
ERp5 block – ERp5 (human) disulfide isomerase inhibition. inhibition, % at 9.99 µM. ERp5 insulin aggregation, absorbance 650 nm, 90 min. AID 651711. 350,000 compounds, 0.05% hits. Q15084;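 active = mean replicate inhibition above about 25%, with every replicate also reaching it, limit read from the data, passing the limit was not always enough; inconclusive = only one of those two criteria met; inactive = neither criterion met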
AF4-AF9 inh – inhibitors of human MLL-AF4/AF9 interaction | 350,000 compounds, 0.47% hits | AlphaScreen, biotin-AF4 peptide binding to FLAG-AF9 | inhibition, % at 10 µM | P42568;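 active = every replicate reaching a set inhibition limit, whatever the replicate mean, cut at about 25% in these data; inconclusive = mean inhibition reaches that limit but some replicates miss it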;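 also: 0% = plate neutral control median and 100% = total signal loss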
Target sequence (P42568 whole entry, looked up): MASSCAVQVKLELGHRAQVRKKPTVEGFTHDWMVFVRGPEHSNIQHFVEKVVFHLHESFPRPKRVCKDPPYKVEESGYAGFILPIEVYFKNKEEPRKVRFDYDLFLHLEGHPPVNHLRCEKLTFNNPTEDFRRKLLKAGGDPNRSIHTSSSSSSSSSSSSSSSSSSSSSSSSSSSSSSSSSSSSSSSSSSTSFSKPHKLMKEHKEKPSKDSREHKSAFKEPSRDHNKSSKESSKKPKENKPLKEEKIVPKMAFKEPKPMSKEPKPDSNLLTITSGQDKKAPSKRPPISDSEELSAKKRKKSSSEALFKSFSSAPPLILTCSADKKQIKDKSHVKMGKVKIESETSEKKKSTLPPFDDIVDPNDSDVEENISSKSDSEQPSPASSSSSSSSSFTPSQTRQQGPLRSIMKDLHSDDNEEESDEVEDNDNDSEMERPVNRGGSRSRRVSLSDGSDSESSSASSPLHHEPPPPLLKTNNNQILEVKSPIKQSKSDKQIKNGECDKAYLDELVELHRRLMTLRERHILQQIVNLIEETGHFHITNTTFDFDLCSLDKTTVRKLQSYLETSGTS
FN deposit inh – fibronectin deposition inhibition; AID 743247; AH1F fibroblasts, Alexa488-fibronectin deposition fluorescence, overnight; 350,000 compounds, 0.086% hits; inhibition, % at 12.6 µM;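 active = mean inhibition across replicates of 30% or more, regardless of how many single replicates reach that level; inconclusive = mean under 30% yet at least half of replicates reach 30%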;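 also: positive control wells lacked labelled fibronectin entirely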
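Material: AH1F fibroblasts assembling fluorescent fibronectin matrix; amount: 10000 AH1F cells/well; medium: DMEM, 2% serum; reagent: Alexa488-fibronectin, 24 nM final in well; dosing: single compound dose, delivered by pin transfer; incubation: 1 h adhesion, overnight exposure; detection: fluorescence after three HBSS washes, excitation 485 nm, emission 525 nm; measure: fibronectin deposition inhibition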
SIRT5 block – inhibitors of human sirtuin-5 desuccinylase | AID 652115 | inhibition, % at 15 µM | 330,000 compounds, 1.1% hits | Q9NXA8 | Purified SirT5, succinyl-peptide AMC, trypsin-coupled fluorescence; in the data active = inhibition above about 15%; inconclusive = no clear call, values can overlap the other calls
PDI turbidity – blocks human protein disulfide isomerase activity | P07237 | PDI insulin aggregation turbidity, A650, 90 min | inhibition, % at 10 µM | 350,000 compounds, 0.052% hits;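 active = mean inhibition across replicates of 30% or more, whatever share of single replicates reach that level; inconclusive = mean inhibition below 30% while every single replicate reaches 30%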
* = called active by the depositor; ? = inconclusive; · = no result shown; ! = not active in a repeat.

SMILES | ERp5 block | AF4-AF9 inh | FN deposit inh | SIRT5 block | PDI turbidity
CCCn1cc(S(=O)(=O)c2ccc(C)cc2)c(=O)c2cc(OC)c(OC)cc21 | 1 | 1 | -23 | 20* | 13
O=c1[nH]c(C2C3CC4CC(C3)CC2C4)nc2ccccc12 (stereo unspecified) | 2 | 2 | -7 | · | 1
Cc1noc(C)c1NC(=O)N(C)C[C@@H]1Oc2ncc(Br)cc2C(=O)N([C@@H](C)CO)C[C@H]1C | 2 | -2 | -6 | 30*! | 1
C[C@H](CO)N1C[C@H](C)[C@H](CN(C)Cc2ccncc2)Oc2cc(Br)ccc2S1(=O)=O | -1 | -3 | 15 | 15* | ·
O=C(CSc1nc2c(cnn2-c2ccc(F)cc2)c(=O)[nH]1)N1CCCCC1 | 1 | -4 | 8 | -2 | -4
CSc1ccc(S(=O)(=O)NCCCn2ccnc2)cc1 | 4 | 0 | 5 | 1 | 7
CCCCOC(=O)c1ccccc1N1C(=O)C2C3CCC(C3)C2C1=O (stereo unspecified) | 0 | 3 | -4 | -7 | -2
C[C@@H]1CN([C@H](C)CO)S(=O)(=O)c2ccc(C#CC(C)(C)O)cc2O[C@@H]1CN(C)Cc1ccc(-c2ccccc2)cc1 | 5 | 11 | -7 | 20* | ·
COc1ccc(C(=O)NCc2nc(C)c(C)s2)cc1OC1CCN(C(C)C)CC1 | 9 | 2 | 16 | 15* | -5
C[C@H]1CN([C@@H](C)CO)C(=O)c2cccc(NS(C)(=O)=O)c2O[C@@H]1CN(C)Cc1ccccc1 | 1 | -1 | · | 3 | ·
Cc1cc(C(=O)Nc2cccc3c2O[C@@H](CN(C)S(=O)(=O)c2ccc(Cl)cc2)[C@@H](C)CN([C@@H](C)CO)C3=O)n(C)n1 | 26* | 1 | · | 0 | ·
CC(C)C#Cc1ccc([C@@H]2[C@H](CO)N3C(=O)CN(C(=O)NC4CCCC4)C[C@@H]23)cc1 | 5 | -1 | 1 | 25* | ·
Cc1ccccc1-c1nc(CS(=O)(=O)CC(=O)NCCN2CCOCC2)c(C)o1 | 6 | -1 | -11 | 4 | ·
COCC(=O)Nc1ccc2c(c1)OC[C@@H](C)N(CCc1ccccc1)C[C@@H](C)[C@H](OC)CN(C)C2=O | -2 | 3 | 2 | 31* | ·
C[C@@H]1O[C@@H](OC[C@H]2O[C@@H](Oc3c(-c4ccc(O)c(O)c4)oc4cc(O)cc(O)c4c3=O)[C@H](O)[C@@H](O)[C@@H]2O)[C@H](O)[C@H](O)[C@H]1O | 1 | -2 | 3 | 2 | 58*
COc1ccc(NC(=O)Nc2ccc3c(c2)C(=O)N([C@@H](C)CO)C[C@@H](C)[C@@H](CN(C)Cc2ccc(-c4ccccc4)cc2)O3)cc1 | -1 | 4 | · | 17* | ·
C/C=C/c1ccc2c(c1)O[C@@H](CN(C)Cc1ccccc1F)[C@H](C)CN([C@H](C)CO)S2(=O)=O | -1 | 11 | · | ? | ·
C[C@@H]1CN([C@H](C)CO)C(=O)CCCn2nncc2CO[C@H]1CN(C)Cc1ccc(Cl)c(Cl)c1 | 1 | 0 | 13 | 8 | 5
CN1[C@@H]2c3ccc(-c4cccc(F)c4)c(=O)n3C[C@@H]2[C@@H](CO)[C@@H]1C(=O)NC1CCCC1 | -7 | -9 | · | -2 | ·
COc1ccccc1NC(=O)CN1CCN(C(=O)C2CCCO2)CC1 (stereo unspecified) | -6 | -2 | -3 | 46* | 3
O=C(NCc1ccccc1F)c1cccc(S(=O)(=O)NCc2ccccc2)c1 | 10 | -1 | 1 | -7 | 6
CC(C)CC#Cc1ccc2c(c1)O[C@H](CN(C)C(=O)Nc1ccccc1F)[C@H](C)CN([C@H](C)CO)S2(=O)=O | 2 | 0 | 3 | 18* | ·
C=CCn1c(SCC(=O)Nc2ccc3c(c2)OCCO3)nnc1-c1ccccn1 | · | · | -8 | · | 2
CCNC(=S)NNC(=O)c1cc(-c2cccc(OC)c2)nc2ccccc12 | · | · | 0 | · | 5
C[C@@H]1CN([C@H](C)CO)C(=O)CCCn2nncc2CO[C@@H]1CN(C)C(=O)c1ccc2ccn(C)c2c1 | -1 | -1 | 1 | 1 | ·
SMILES | ERp5 block | AF4-AF9 inh | FN deposit inh | SIRT5 block | PDI turbidity
CC(C)OCCCn1c(SCC(=O)N2CCCC2=O)nc2ccccc2c1=O | 3 | -1 | · | -2 | -11
CCCCNC(=O)O[C@@H]1C[C@@H]2CCN3C(=O)CCC[C@H]([C@H]1CC)[C@H]23 | -2 | 94* | 2 | 2 | 2
CN(C)CCN(C)Cc1ccccc1Sc1cccc2ccccc12 | -1 | 36* | 7 | -5 | 3
O=C(Nc1cccnc1)c1ccc(CSc2ccccc2)cc1 | -1 | 2 | 8 | 0 | 2
O=C(CC1Nc2ccccc2NC1=O)Nc1ccc2c(c1)OCO2 (stereo unspecified) | 1 | 1 | 34* | 1 | -4
Cc1ccc(NC(=O)c2sc(N)nc2-c2ccc([N+](=O)[O-])cc2)c(C)c1 | -3 | 30* | 2 | -3 | 3
C[C@@H]1CN([C@@H](C)CO)C(=O)c2cc(-c3ccccc3)cnc2O[C@@H]1CN(C)C(=O)C1CCOCC1 | -1 | -2 | 4 | -6 | ·
CC(=O)Nc1ccc(NC(=O)CSc2nnc(NC(=O)C3CC3)s2)cc1 | -9 | -1 | -5 | -3 | -31
CCN1CCN(c2cc(C)c3cc(NC(=S)N(CC)CC)ccc3n2)CC1 | 7 | 25* | 3 | 8 | 8
O=C(Oc1ccnc2cc(Cl)ccc12)N1CCCCCC1 | · | · | · | · | -1
C=CCn1c(SCC(=O)c2ccc(O)c(O)c2)nnc1-c1ccc(OC)cc1 | 1 | -4 | 1 | -2 | -1
O=C(NC1CCCCC1)c1ccccc1-c1ccccc1 | 2 | 6 | 2 | -3 | 4
CCOC(=O)c1ccc(S(=O)(=O)N2CCN(CCc3ccncc3)CC2)cc1 | -3 | -3 | -1 | -5 | 12
C[C@H]1CN([C@@H](C)CO)C(=O)Cc2cc(NC(=O)CCCCCC(=O)Nc3ccccc3N)ccc2O[C@H]1CN(C)Cc1ccc(Oc2ccccc2)cc1 | 2 | 3 | · | 20* | ·
C[C@@H]1CN([C@H](C)CO)C(=O)c2cc(C#CCN(C)C)cnc2O[C@H]1CN(C)Cc1ccc(-c2ccccc2)cc1 | 1 | 27* | · | -6 | ·
Cc1ccc(CN(CC(O)COc2cccc3[nH]cc(C)c23)C(C)(C)C)cc1 (stereo unspecified) | -1 | 29* | 3 | -7 | 1
CCOC(=O)N1CCC(N2C(=O)c3ccccc3C2Nc2cc(C)cc(C)c2)CC1 (stereo unspecified) | 2 | -7 | 5 | -9 | -5
C[C@H](CO)N1C[C@H](C)[C@@H](CN(C)C(=O)Cc2ccccn2)Oc2cc(-c3ccc(C(=O)N(C)C)cc3)ccc2S1(=O)=O | 0 | -5 | · | 4 | ·
Cc1cccc(-c2ccc([C@H]3[C@H]4CN(C(=O)c5cccnc5)CCCCN4[C@H]3CO)cc2)c1 | -6 | 26* | · | -2 | ·
O=C(Cn1cnc2ccccc2c1=O)Nc1ccc(S(=O)(=O)N2CCCC2)cc1 | 2 | -3 | -2 | 16* | 1
O=C(N/N=C/c1ccccc1F)c1ccccc1OCc1ccccc1 | -3 | 2 | 8 | 0 | 4
CCSCc1nnc(SCC(=O)Nc2ccc(OC)cc2)n1C | -3 | -1 | -14 | -3 | -5
C[C@@H]1CCCCO[C@H](CN(C)Cc2ccc(C(F)(F)F)cc2)[C@H](C)CN([C@H](C)CO)C(=O)c2cc(NC(=O)c3ccncc3)ccc2O1 | 3 | 2 | 12 | 20* | ·
CCOc1cccc(C(=O)Nc2ccc(N(CC)CC)cc2)c1 | · | · | 30* | · | 1
CCc1nc(SCC(=O)Nc2nc3c(s2)CCCC3)c2ccccc2n1 | · | · | · | · | 5

Assay outcomes (PubChem)
